Hck Nef HTS: blocks Nef-activated human Hck kinase; P08631; Recombinant Hck-YEEI plus Nef, Z-Lyte FRET kinase assay; inhibition, % at 20 µM; 0.68% of 220,000 active; AID 463187;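 active means Hck-Nef kinase inhibition above about 50%, limit read from the data; inactive means inhibition below that limit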;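 further: 0% = DMSO with Hck plus Nef and 100% = Hck alone without Nef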
RAM inhibit: yeast RAM network inhibition | inhibition, % at 50 µM | AID 868 | 1.8% of 190,000 active | S. cerevisiae dse1pr::URA3 reporter, 5-FOA growth OD615, 2 d; analog-sensitive cbk1-as2 kinase mutant strain;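 active means inhibition above a set limit, 3 SD over mean compound inhibition, cut at about 8.4% in these data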;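 further: 0% = DMSO-only wells with no growth and 100% = 10 µM 1-NA-PP1 full growth; inhibition rescues growth on 5-FOA so higher OD means more RAM inhibition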
Arbovirus inh: blocks arbovirus infection. arbovirus infection cell-based antiviral screen. inhibition, % at 10 µM. 0.37% of 200,000 active. AID 1251; in the data active means inhibition above about 30%
Biofilm kill mix: mixtures killing C. albicans biofilm; C. albicans biofilm persisters + clotrimazole, fluorescence viability; primary screen in compound mixtures of four per well; inhibition, % at 7.6 µM; 0.02% of 120,000 active; AID 1242;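 active means inhibition above 30.3% in the primary screen of four-compound pools, then above 30% when the compound was retested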;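 further: compounds exposed to preformed 24 h biofilms for 48 h; 0% = untreated biofilm control and 100% = clotrimazole plus chlorhexidine kill blank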
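System: C. albicans CAF4-2 wild-type biofilms; Medium: RPMI/MOPS medium, pH 7.0; Reagent: Clotrimazole, 50 µg/mL; Times: biofilm formation 24 h, compound exposure 48 h, 37 °C; Detection: 2-h Alamar Blue fluorescence, 535/590 nm excitation/emission; Evaluation: percent inhibition of biofilm viability.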
NCF1 inh: blocks human p47phox regulatory protein of NADPH oxidases; AID 1274; P14598; p47phox/p22phox peptide binding, fluorescence polarization, 2 h; 0.53% of 220,000 active; inhibition, % at 24.7 µM;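 active means inhibition above about 30%, limit read from the data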;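 further: 0% = p47phox with labelled peptide and 100% = labelled peptide alone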
Target sequence (P14598 whole entry, looked up): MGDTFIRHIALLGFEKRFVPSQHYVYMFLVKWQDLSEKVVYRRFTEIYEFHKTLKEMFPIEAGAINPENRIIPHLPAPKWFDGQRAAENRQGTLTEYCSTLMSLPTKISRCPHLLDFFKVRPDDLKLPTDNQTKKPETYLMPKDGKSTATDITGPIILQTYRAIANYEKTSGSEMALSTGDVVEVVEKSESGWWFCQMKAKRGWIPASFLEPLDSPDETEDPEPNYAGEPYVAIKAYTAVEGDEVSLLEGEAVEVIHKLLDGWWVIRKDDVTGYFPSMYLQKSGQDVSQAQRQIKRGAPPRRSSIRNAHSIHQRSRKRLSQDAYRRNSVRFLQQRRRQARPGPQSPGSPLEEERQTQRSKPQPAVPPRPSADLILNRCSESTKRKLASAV
WT yeast gro inh: growth inhibition of WT yeast, mitochondrial fusion screen | mitochondrial fusion phenotypic screen, WT strain | inhibition, % at 10 µM | 2.1% of 190,000 active | AID 1362; in the data active means inhibition above about 58%; tested in S. cerevisiae
Starred values were filed as active, the others as inactive. This is a sample that favours compounds with a hit; in the whole collection about 4.6% have one here.

Screening O=C(O)CN1C(=O)/C(=C\c2cn(CC(=O)N3CCOCC3)c3ccccc23)SC1=S returned Hck Nef HTS -2, RAM inhibit 6, Arbovirus inh 3, Biofilm kill mix -1, NCF1 inh -36 and WT yeast gro inh 1.
`Cc1ccc(C(=O)OCC(=O)c2cc(C)n(CC3CCCO3)c2C)cc1` (centres undefined) gave Hck Nef HTS -18, RAM inhibit 2, Arbovirus inh 5, Biofilm kill mix 14, NCF1 inh 59* and WT yeast gro inh -3.
Cc1cccc(NC(=S)NCC(c2ccccc2)N(C)C)c1 (centres undefined) was read as Hck Nef HTS 11, RAM inhibit 3, Arbovirus inh 5, Biofilm kill mix 12, NCF1 inh -6 and WT yeast gro inh 13.
O=[N+]([O-])C1=CC=C2C(=NC3(CCCCC3)N2O)C1=NCCc1ccccc1 was read as Hck Nef HTS 19, RAM inhibit 2, Arbovirus inh 1, Biofilm kill mix 14, NCF1 inh 130* and WT yeast gro inh 20.
O=C(N=NC(=O)c1ccco1)c1ccc2c(O)n(N3C(=O)c4ccccc4C3=O)c(O)c2c1 was read as Hck Nef HTS -6, RAM inhibit 2, Arbovirus inh 7, Biofilm kill mix 10, NCF1 inh -4 and WT yeast gro inh -10.
`COc1ccc(C)cc1NC(=O)COC(=O)Cc1ccc(-c2ccccc2)cc1` gave Hck Nef HTS 2, RAM inhibit 9.6*, Arbovirus inh 1, Biofilm kill mix 9, NCF1 inh -32 and WT yeast gro inh 47.
`O=C(Cn1c(=O)oc2cc(S(=O)(=O)N3CCCCCC3)ccc21)NC1CCCCC1` gave Hck Nef HTS 2, RAM inhibit 8.8*, Arbovirus inh -1, NCF1 inh -3 and WT yeast gro inh -13.
For Cc1cccc(NS(=O)(=O)c2ccc(C3CCCCC3)cc2)c1 the results were Hck Nef HTS 1, RAM inhibit 5, Arbovirus inh -33, NCF1 inh -6 and WT yeast gro inh 74*.
`CS(=O)(=O)c1ccc(C(=O)OCC(=O)NC(=O)C2CCCCC2)cc1[N+](=O)[O-]` gave Hck Nef HTS 11, RAM inhibit 2, Arbovirus inh 5, Biofilm kill mix 16, NCF1 inh -2 and WT yeast gro inh -14.
O=C(N/N=C/c1ccc([N+](=O)[O-])o1)c1cc(-c2cccc(Br)c2)nc2ccccc12 was read as Hck Nef HTS 1, RAM inhibit 7, Arbovirus inh -31, NCF1 inh -21 and WT yeast gro inh 36.
Screening CC(C)C(=O)NNC(=O)CC(=O)Nc1ccccc1C(=O)O returned Hck Nef HTS 7, Biofilm kill mix 9 and NCF1 inh 4.
`O=c1c2cc(N3CCOCC3)ccc2[nH]c(=S)n1Cc1ccccc1Cl` gave Hck Nef HTS 21, RAM inhibit 8.5*, Arbovirus inh -6, Biofilm kill mix 8, NCF1 inh -5 and WT yeast gro inh 19.
O=C(CCCOc1ccc(Cl)cc1Cl)N/N=C\C1CCCCC1 was read as Hck Nef HTS 1, RAM inhibit 3, Arbovirus inh -16, NCF1 inh -10 and WT yeast gro inh -14.
Oc1ccc(F)cc1-c1cc(-c2ccc3c(c2)OCCO3)n[nH]1 was read as Hck Nef HTS 5, RAM inhibit 1, Arbovirus inh 32*, NCF1 inh -10 and WT yeast gro inh 18.
O=C(NCc1ccc2c(c1)OCO2)c1ccc(CSCc2ccccc2Cl)o1 was read as Hck Nef HTS 1, RAM inhibit 11*, Arbovirus inh 8, Biofilm kill mix 12, NCF1 inh 1 and WT yeast gro inh 42.
Cc1cc(Nc2ccccc2)nn1C(=O)c1ccc(Cl)cc1 was read as Hck Nef HTS -2, RAM inhibit 0, Arbovirus inh 5, NCF1 inh -8 and WT yeast gro inh 80*.
Cc1cccc(NC(=S)NC2CCCC2)n1 was read as Hck Nef HTS -3, RAM inhibit 1, Arbovirus inh 11, Biofilm kill mix 10, NCF1 inh 9 and WT yeast gro inh 72*.
For COc1ccc(/C=C(/C(=O)NCc2ccccc2)c2ccccc2)cc1 the results were Hck Nef HTS 0, RAM inhibit 11*, Arbovirus inh -25, Biofilm kill mix 7, NCF1 inh -8 and WT yeast gro inh 33.
`Cc1c(Cc2ccccc2)c(=O)n2c([nH]c3ccccc32)c1C#N` gave Hck Nef HTS 25, Biofilm kill mix 24 and NCF1 inh -13.
Screening C=CCn1c(=O)c(C(=O)OCC)c(O)c2ccccc21 returned Hck Nef HTS -6, RAM inhibit -3, Arbovirus inh 5, Biofilm kill mix -3, NCF1 inh -1 and WT yeast gro inh 6.
For Cc1cc(NS(=O)(=O)c2ccc(NC(=S)NC(=O)c3cccnc3)cc2)no1 the results were Hck Nef HTS 17, RAM inhibit 9.3*, Arbovirus inh -5, Biofilm kill mix 13, NCF1 inh 2 and WT yeast gro inh -15.
`COC(=O)c1ccc(C(=O)OC)c(NC(=S)N2CCN(C(=O)C3CCCO3)CC2)c1` (centres undefined) gave Hck Nef HTS -28, Biofilm kill mix 29 and NCF1 inh -16.
`CCCN(CC(=O)Nc1ccc(Cl)cc1Cl)C(=O)/C=C/c1cc(OC)ccc1OC` gave Hck Nef HTS 3, RAM inhibit 11*, Arbovirus inh 8, Biofilm kill mix 14, NCF1 inh -7 and WT yeast gro inh 47.
For Cc1cc(-c2ccc(Br)s2)nc(-n2cccc2)n1 the results were Hck Nef HTS -11, RAM inhibit 2, Arbovirus inh 24, Biofilm kill mix -9, NCF1 inh -19 and WT yeast gro inh 33.
For COc1cc(C2N(c3ccc(Cl)cc3)C(=O)C3CCCN32)cc(OC)c1OC (centres undefined) the results were Hck Nef HTS 4, RAM inhibit 1, Arbovirus inh 3, NCF1 inh -22 and WT yeast gro inh 12.
For O=C(Cn1cc(C(=O)c2ccco2)c2ccccc21)Nc1ccccc1 the results were Hck Nef HTS 1, RAM inhibit 2, Arbovirus inh 2, NCF1 inh 6 and WT yeast gro inh 6.
CSc1ccccc1NC(=O)COc1ccc(Cl)cc1Cl was read as Hck Nef HTS 3, RAM inhibit 4, Arbovirus inh 12, Biofilm kill mix -7, NCF1 inh 2 and WT yeast gro inh 12.

Compound activity from PubChem.
